From PubChem
RGS8-Gao – modulates binding of RGS8 to human Galphao. 0.34% of 220,000 active. P09471. response (percent of control binding), % at 10 µM. multiplexed bead flow cytometry; actives lie on both sides; in the data active means response below about 60% or above about 140%; inactive means in between;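 further: Galphao activated as the GDP aluminium fluoride complex binding bead-coupled RGS8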
RGS4-Gao reg – human RGS4-Galphao interaction regulation. P09471. AID 1415. Multiplexed bead flow cytometry, RGS4-Galphao binding; actives lie on both sides. 0.33% of 220,000 active. binding response (% of control), % at 10 µM; in the data active means binding response below about 49% or above about 150%; inactive means in between;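 further: fluorescent Galphao activated with aluminum fluoride binding bead-coupled RGS4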
ABCG2 block – inhibitors of human ABCG2 transporter, ABCB1 counter-screen; Q9UNQ0; IgMXP3 cells, JC-1 efflux, flow cytometry; inhibition, % at 6.6 µM; 0.1% of 190,000 active; AID 1325;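 active means inhibition above 80%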
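Incubation: cells with compound and JC-1, 10 min at 25 °C, rotating, no wash / Test system: IgMXP3 (ABCG2) plus far-red-tagged CCRF-Adr (ABCB1) cells / Compound dosing: one concentration, 6.6 µM final / Also added: JC-1 fluorescent substrate / Evaluation: efflux inhibition in percent versus controls / Detection: flow cytometry, 530 nm JC-1 signal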
ABCB1 inh – blocks JC-1 efflux by human ABCB1 transporter; P08183; CCRF-Adr cells, flow cytometry; inhibition, % at 6.6 µM; 0.067% of 190,000 active; AID 1326; in the data active means inhibition above about 40%;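 further: higher value means more JC-1 retained so stronger ABCB1 efflux block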
Target sequence (P08183 whole entry, looked up): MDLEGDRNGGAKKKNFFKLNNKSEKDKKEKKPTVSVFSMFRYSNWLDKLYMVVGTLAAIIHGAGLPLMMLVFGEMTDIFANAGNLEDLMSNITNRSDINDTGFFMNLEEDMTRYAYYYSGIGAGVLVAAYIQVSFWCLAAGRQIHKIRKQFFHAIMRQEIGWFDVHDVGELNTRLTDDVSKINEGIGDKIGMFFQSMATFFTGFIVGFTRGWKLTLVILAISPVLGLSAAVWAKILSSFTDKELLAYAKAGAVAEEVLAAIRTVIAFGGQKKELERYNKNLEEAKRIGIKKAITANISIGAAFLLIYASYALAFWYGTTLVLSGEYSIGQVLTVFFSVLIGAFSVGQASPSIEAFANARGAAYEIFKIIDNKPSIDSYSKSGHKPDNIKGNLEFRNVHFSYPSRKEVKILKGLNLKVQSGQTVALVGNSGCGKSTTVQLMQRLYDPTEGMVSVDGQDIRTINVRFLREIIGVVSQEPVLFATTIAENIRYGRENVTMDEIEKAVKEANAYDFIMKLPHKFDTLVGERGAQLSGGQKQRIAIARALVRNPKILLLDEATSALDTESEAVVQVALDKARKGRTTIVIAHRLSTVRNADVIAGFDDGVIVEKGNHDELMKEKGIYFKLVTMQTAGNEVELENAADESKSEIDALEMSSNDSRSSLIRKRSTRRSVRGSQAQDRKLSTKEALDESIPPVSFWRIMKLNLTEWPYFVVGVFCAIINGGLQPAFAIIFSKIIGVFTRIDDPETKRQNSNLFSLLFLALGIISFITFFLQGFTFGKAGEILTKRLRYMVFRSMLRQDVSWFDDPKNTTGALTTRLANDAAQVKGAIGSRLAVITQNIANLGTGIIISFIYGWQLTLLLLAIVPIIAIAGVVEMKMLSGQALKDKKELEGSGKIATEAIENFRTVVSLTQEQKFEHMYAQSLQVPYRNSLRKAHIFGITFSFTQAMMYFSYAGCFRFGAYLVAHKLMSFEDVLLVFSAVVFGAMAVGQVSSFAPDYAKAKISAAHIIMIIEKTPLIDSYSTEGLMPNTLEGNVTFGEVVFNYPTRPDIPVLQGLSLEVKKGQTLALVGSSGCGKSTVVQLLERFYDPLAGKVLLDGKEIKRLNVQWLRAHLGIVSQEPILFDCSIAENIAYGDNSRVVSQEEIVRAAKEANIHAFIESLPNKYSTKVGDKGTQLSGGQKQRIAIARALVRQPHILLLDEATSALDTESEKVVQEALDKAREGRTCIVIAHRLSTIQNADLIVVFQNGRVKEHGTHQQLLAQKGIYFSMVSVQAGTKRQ
RGS7-Gao – regulators of human RGS7-Galphao interaction | P09471 | Multiplexed bead flow cytometry, RGS7-Galphao binding; actives lie on both sides | binding response (% of control), % at 10 µM | 0.35% of 220,000 active | AID 1439; in the data active means binding response below about 49% or above about 150%; inconclusive means no clear call, values can overlap the other calls; inactive means in between;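 further: fluorescent Galphao held in activated GDP-AlF4 state binding bead-coupled RGS7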
RGS16-Gao – regulators of human RGS16-Galphao interaction; O15492+P09471; bead-based flow cytometry RGS16-Galphao binding, fluorescence; actives lie on both sides; binding response (% of control), % at 10 µM; 0.38% of 220,000 active;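 further: Galphao activated by GDP with aluminum fluoride before binding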
RGS4-Gao HTS – regulators of human RGS4-Galphao interaction; RGS4–Galpha-o binding response, % at 10 µM; multiplexed bead flow cytometry, RGS–Galpha-o binding; shares compounds with RGS16-Gao; 99% of 1,600 active;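 further: fluorescently labeled Galpha-o bound to GDP with aluminium fluoride binding biotinylated RGS beads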
Avidin counter – interferes with biotinylated probe binding to avidin beads | inhibition, % at 10 µM | streptavidin beads, fluorescein-biotin binding, flow cytometry | shares compounds with RGS16-Gao | 1,700 tested, under 10 active;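 active means inhibition above 50%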;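 further: median green fluorescence of gated singlet beads compared with DMSO control wells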
RGS8-Gao confirm – RGS8-Galphao interaction regulation, single point confirmation | 3% of 1,700 active | shares compounds with RGS16-Gao | bead-based flow cytometry RGS8-Galphao binding, fluorescence; actives lie on both sides | binding response (% of control), % at 10 µM; in the data active means binding response below about 72% or above about 130%; inactive means in between;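 further: Galphao activated as GDP AlF4 complex before binding bead RGS8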
RGS7-Gao single – confirmation of regulators of human RGS7-Galphao interaction | shares compounds with RGS16-Gao | bead-based flow cytometry RGS7-Galphao binding; actives lie on both sides | response (percent of control binding), % at 10 µM | 7.8% of 1,700 active; in the data active means response below about 75% or above about 130%; inactive means in between;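 further: fluorescent Galphao activated with GDP and aluminum fluoride binding bead-coupled RGS7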
RGS16-Gao conf – RGS16-Galphao interaction regulation, single point confirmation | shares compounds with RGS16-Gao | bead-based flow cytometry, RGS16-Galphao binding; actives lie on both sides | response (% of control binding), % at 10 µM | 4% of 1,700 active; in the data active means response below about 74% or above about 130%; inactive means in between;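 further: Galphao activated as the GDP aluminium fluoride complex binding bead-coupled RGS16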
RGS4-Gao single – RGS4-Galphao interaction regulation, single point confirmation; RGS4-Galphao binding, multiplexed bead flow cytometry; actives lie on both sides; 4% of 1,700 active; binding response (% of control), % at 10 µM; AID 1840; shares compounds with RGS16-Gao; in the data active means binding response below about 74% or above about 130%; inactive means in between
RGS19-Gao single – RGS19-Galphao interaction regulation, single point confirmation | shares compounds with RGS16-Gao | response (percent of control binding), % at 10 µM | bead-based flow cytometry RGS19-Galphao binding; actives lie on both sides | 5% of 1,700 active; in the data active means response below about 50% or above about 160%; inactive means in between
Numbers stand for hits; i = inactive; ? = inconclusive; nt = no result given; [ ] = another dose, or the depositor's remark. Most compounds without a hit are left out; they make up all but 0.9% or so of the library. Unless noted, how the calls were made is not given here.

SMILES	RGS8-Gao	RGS4-Gao reg	ABCG2 block	ABCB1 inh	RGS7-Gao	RGS16-Gao	Avidin counter	RGS8-Gao confirm	RGS7-Gao single	RGS16-Gao conf	RGS4-Gao single	RGS19-Gao single	others
Cc1nc2ccc(NC(=S)N3CCOCC3)cc2nc1C	i	i	i	i	i	i	nt	nt	nt	nt	nt	nt
CCN(CC)CC(=O)n1c2c(c3ccccc31)CCCC2	i	i	i	i	i	-99.6	i	i	i	i	i	i	RGS4-Gao HTS=81.1
O=C(O)CCSc1nnc(SCC(=O)NCC(F)(F)F)s1	i	i	i	i	i	8.8	i	i	i	i	i	i	RGS4-Gao HTS=92.9
O=C(COc1ccc(Cl)cc1)NNC(=O)c1cccnc1	i	i	i	i	i	i	nt	nt	nt	nt	nt	nt
COc1cc(C(=O)Nc2ccc(S(=O)(=O)NC(C)(C)C)cc2)cc(OC)c1OC	i	i	i	i	i	i	nt	nt	nt	nt	nt	nt
O=C(N/N=C\c1c(O)ccc2ccccc12)c1ccc(Cn2cccn2)o1	43	i	i	i	i	12	i	i	i	i	i	i	RGS4-Gao HTS=57
O=C1c2cccc3c(O)ccc(c23)C(=O)N1Cc1ccccc1	i	181[activator]	i	i	164[activator]	186[activator]	i	126[activator]	264[activator]	203[activator]	204[activator]	219[activator]
O=C(CSC(=S)N1CCCCC1)Nc1ncc2c(n1)CC(c1ccco1)CC2=O (configuration not stated)	143.9[activator]	181.0[activator]	nt	nt	?	i	i	i	i	i	i	i
Cc1cc(C)n(CC(=O)n2c3c(c4ccccc42)CCCC3)n1	nt	nt	i	i	nt	nt	i	i	i	i	i	i
O=C(COc1ccc(Cl)cc1Cl)NNC(=S)Nc1ccc(F)cc1	i	i	i	i	i	i	nt	nt	nt	nt	nt	nt
CCCN1C(=O)c2cccc3c(N4CCCCC4)ccc(c23)C1=O	i	i	i	i	i	18.2	i	i	i	i	i	i	RGS4-Gao HTS=91.5
CC(C)(CC(=O)O)CC(=O)Nc1ccc(Cl)c(Cl)c1	i	i	nt	nt	?	i	nt	nt	nt	nt	nt	nt
CCOC(=O)c1c(C)[nH]c(C(=O)OCC(=O)c2c(N)n(C)c(=O)n(C)c2=O)c1C	i	i	i	i	i	i	nt	nt	nt	nt	nt	nt
O=C(O)CCCC(=O)N1CCC(C(O)(c2ccccc2)c2ccccc2)CC1	i	i	i	i	i	i	i	i	i	i	i	i
CC(C)Oc1ccc(Cc2cnc(=S)[nH]c2N)cc1	i	i	i	i	?	i	nt	nt	nt	nt	nt	nt
CCCc1nc(SCC(=O)Nc2nnc(SCC)s2)c2c(=O)n(C)c(=O)n(C)c2n1	59.3	i	i	i	43.9	i	nt	nt	nt	nt	nt	nt	RGS4-Gao HTS=54.0
COc1cc(C(=O)NCC(=O)N/N=C/c2ccc(OC(=O)c3ccco3)cc2)cc(OC)c1OC	i	i	i	i	i	i	nt	nt	nt	nt	nt	nt
C=CCN=C1SC(C)(C)C(=O)N1S(=O)(=O)c1ccc(C)cc1	i	i	i	i	i	i	nt	nt	nt	nt	nt	nt
Cc1ccc([N+](=O)[O-])cc1NC(=O)Cc1ccc(F)cc1	nt	nt	i	i	nt	nt	i	i	i	i	i	i
